Converted amounts (≈) assume the structure as drawn.
How the values were obtained:
Type in all cases: functional
Staphylococcus aureus [1] = experiment: Antibacterial activity against Staphylococcus aureus ATCC 25923 after 18 hrs by broth microdilution method; settings: ATCC 25923, 18 h
Method in brief: (§1)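 MIC by broth microdilution per ISO 20776-1:2006 and CLSI M07-A8. Inoculum 10^6 cfu/ml in Mueller-Hinton broth with compound serially diluted, final concentrations 2 to 128 ug/ml, duplicate rows, no-drug growth control. Incubation 18 h at 37 °C. MIC taken as lowest concentration giving complete inhibition of visible growth. Each compound tested at least twice.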

Staphylococcus aureus [2] = experiment: Antibacterial activity against Staphylococcus aureus ATCC 29213 after 18 hrs by broth microdilution method; settings: ATCC 29213, 18 h; method in brief: as §1
Staphylococcus aureus [3] = experiment: Antibacterial activity against Staphylococcus aureus ATCC 9144 after 18 hrs by broth microdilution method; settings: ATCC 9144, 18 h; method in brief: as §1
Staphylococcus aureus [4] = experiment: Antibacterial activity against Staphylococcus aureus ATCC 6538 after 18 hrs by broth microdilution method; settings: ATCC 6538, 18 h; method in brief: as §1
Staphylococcus aureus [5] = experiment: Antibacterial activity against Staphylococcus aureus CIP 65.6 after 18 hrs by broth microdilution method; settings: CIP 65.6, 18 h; method in brief: as §1
Staphylococcus aureus [6] = experiment: Antibacterial activity against Staphylococcus aureus CIP 103428 after 18 hrs by broth microdilution method; settings: CIP 103428, 18 h; method in brief: as §1
Staphylococcus aureus [7] = experiment: Antibacterial activity against methicillin-resistant Staphylococcus aureus CIP 65.25 after 18 hrs by broth microdilution method; settings: CIP 65.25, 18 h
Method in brief: (§2)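 Broth microdilution following ISO 20776-1:2006 and CLSI M07-A8, in Mueller-Hinton broth. Inoculum was 10^6 cfu/ml, with compound serial dilutions spanning 2 to 128 ug/ml and a compound-free growth control well. Plates were incubated 18 h at 37 °C. MIC was the lowest concentration giving complete inhibition of visible growth. Each compound was tested at least twice.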

Staphylococcus aureus [8] = experiment: Antibacterial activity against methicillin-resistant Staphylococcus aureus ATCC 33592 after 18 hrs by broth microdilution method; settings: ATCC 33592, 18 h; method in brief: as §2
Staphylococcus aureus [9] = experiment: Antibacterial activity against vancomycin intermediate Staphylococcus aureus […] after 18 hrs by broth microdilution method; method in brief: as §2
[10] = test system: Staphylococcus epidermidis; experiment: Antibacterial activity against Staphylococcus epidermidis ATCC 12228 after 18 hrs by broth microdilution method; settings: ATCC 12228, 18 h; method in brief: as §1
[11] = test system: Staphylococcus epidermidis; experiment: Antibacterial activity against Staphylococcus epidermidis CIP 81.55 after 18 hrs by broth microdilution method; settings: CIP 81.55, 18 h; method in brief: as §1
[12] = test system: Staphylococcus epidermidis; experiment: Antibacterial activity against Staphylococcus epidermidis CIP 103627 after 18 hrs by broth microdilution method; settings: CIP 103627, 18 h; method in brief: as §1
Streptococcus pneumoniae [13] = experiment: Antibacterial activity against Streptococcus pneumoniae ATCC 49619 after 18 hrs by broth microdilution method; settings: ATCC 49619, 18 h
Method in brief: (§3)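 MIC by broth microdilution per ISO 20776-1:2006 and CLSI M07-A8. Inoculum 10^6 cfu/ml in Mueller-Hinton broth […]. Compound serially diluted, final 2 to 128 ug/ml, duplicate rows, no-drug growth control. Read after 18 h at 37 °C as lowest concentration fully inhibiting visible growth. At least two experiments.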

Streptococcus pneumoniae [14] = experiment: Antibacterial activity against Streptococcus pneumoniae ATCC 6303 after 18 hrs by broth microdilution method; settings: ATCC 6303, 18 h; method in brief: as §3

| SMILES | MIC (Staphylococcus aureus [1]) [mg/L] | MIC (Staphylococcus aureus [2]) [mg/L] | MIC (Staphylococcus aureus [3]) [mg/L] | MIC (Staphylococcus aureus [4]) [mg/L] | MIC (Staphylococcus aureus [5]) [mg/L] | MIC (Staphylococcus aureus [6]) [mg/L] | MIC (Staphylococcus aureus [7]) [mg/L] | MIC (Staphylococcus aureus [8]) [mg/L] | MIC (Staphylococcus aureus [9]) [mg/L] | MIC [10] [mg/L] | MIC [11] [mg/L] | MIC [12] [mg/L] | MIC (Streptococcus pneumoniae [13]) [mg/L] | MIC (Streptococcus pneumoniae [14]) [mg/L] |
| --- | --- | --- | --- | --- | --- | --- | --- | --- | --- | --- | --- | --- | --- | --- |
| CC(C)(C)OC(=O)NCC(c1c[nH]c2ccc(F)cc12)N(O)Cc1ccccc1 (stereo not drawn) | > 128 | > 128 | > 128 | > 128 | > 128 | > 128 | > 128 | > 128 | > 128 | > 128 | > 128 | > 128 | > 128 | > 128 |
| CC(c1c[nH]c2ccc(Br)cc12)N(O)Cc1ccccc1 (stereo not drawn) | > 128 | > 128 | > 128 | > 128 | > 128 | > 128 | > 128 | > 128 | > 128 | > 128 | > 128 | > 128 | > 128 | > 128 |
| CC(c1c[nH]c2ccc(Cl)cc12)N(O)Cc1ccccc1 (stereo not drawn) | > 128 | > 128 | > 128 | > 128 | > 128 | > 128 | > 128 | > 128 | > 128 | > 128 | > 128 | > 128 | > 128 | > 128 |
| CC(NO)c1c[nH]c2ccccc12 (stereo not drawn) | 128 (≈ 726 µM) | 128 (≈ 726 µM) | 128 (≈ 726 µM) | 128 (≈ 726 µM) | 128 (≈ 726 µM) | 128 (≈ 726 µM) | – | – | – | 64 (≈ 363 µM) | 64 (≈ 363 µM) | 64 (≈ 363 µM) | – | – |
| CC(C)CC(c1c[nH]c2ccc(Cl)cc12)N(O)Cc1ccccc1 (stereo not drawn) | > 128 | > 128 | > 128 | > 128 | > 128 | > 128 | > 128 | > 128 | > 128 | > 128 | > 128 | > 128 | > 128 | > 128 |
| CC(NO)c1c[nH]c2ccc(Br)cc12 (stereo not drawn) | 64 (≈ 251 µM) | 64 (≈ 251 µM) | 64 (≈ 251 µM) | 64 (≈ 251 µM) | 64 (≈ 251 µM) | 64 (≈ 251 µM) | – | – | – | 64 (≈ 251 µM) | 64 (≈ 251 µM) | 64 (≈ 251 µM) | – | – |
| CC(C)(C)OC(=O)NCC(c1c[nH]c2cccc(Br)c12)N(O)Cc1ccccc1 (stereo not drawn) | > 128 | > 128 | > 128 | > 128 | > 128 | > 128 | > 128 | > 128 | > 128 | > 128 | > 128 | > 128 | > 128 | > 128 |
| CC(C)(C)OC(=O)NCC(NO)c1c[nH]c2cc(Br)ccc12 (stereo not drawn) | 64 (≈ 173 µM) | 64 (≈ 173 µM) | 64 (≈ 173 µM) | 64 (≈ 173 µM) | 64 (≈ 173 µM) | 64 (≈ 173 µM) | – | – | – | 64 (≈ 173 µM) | 64 (≈ 173 µM) | 64 (≈ 173 µM) | – | – |
| CC(c1c[nH]c2ccc(I)cc12)N(O)Cc1ccccc1 (stereo not drawn) | > 128 | > 128 | > 128 | > 128 | > 128 | > 128 | > 128 | > 128 | > 128 | > 128 | > 128 | > 128 | > 128 | > 128 |
| CC(C)(C)OC(=O)NCC(NO)c1c[nH]c2ccc(F)cc12 (stereo not drawn) | > 128 | > 128 | > 128 | > 128 | > 128 | > 128 | – | – | – | > 128 | > 128 | > 128 | – | – |
| CC(C)(C)OC(=O)NCC(NO)c1c[nH]c2cc(F)ccc12 (stereo not drawn) | > 128 | > 128 | > 128 | > 128 | > 128 | > 128 | – | – | – | > 128 | > 128 | > 128 | – | – |
| CC(NO)c1c[nH]c2ccc(F)cc12 (stereo not drawn) | 64 (≈ 330 µM) | 64 (≈ 330 µM) | 64 (≈ 330 µM) | 64 (≈ 330 µM) | 64 (≈ 330 µM) | 64 (≈ 330 µM) | – | – | – | 64 (≈ 330 µM) | 64 (≈ 330 µM) | 64 (≈ 330 µM) | – | – |
